Results as given in article PMC3790193 (British Journal of Cancer, 2013).
Like-named read-outs stand apart in the source and are kept apart here. Each block holds one molecule with its values, some of them ahead of it.

What was measured:
[1] = test system: Calu-6 tumours; experiment: Gene expression in lung tumours; type: in vivo, Rowett nude rats
Method in brief: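 Male nude rats (8–10 weeks) given orotracheal Calu-6 cells. From week 3 they received saline, 2 mg kg−1 i.p., or 0.6 mg kg−1 aerosol on 4 consecutive days for 4 weeks. Five tumours from each of four rats per group; RNA by TRI-reagent, 1 μg reverse transcribed; TaqMan qPCR normalised to GAPDH. 2−ΔΔCt relative to vehicle tumours; triplicate assays; mean±s.e.m.; two-sample t-test.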

[2] = test system: Calu-6 cells; settings: systemic delivery, previous study; ref Belinsky et al, 2011; cited from earlier work
[3] = Aerosol characterisation; type: physicochemical; settings: nebulised solution 5 mg ml^−1, Pari LC Plus nebulisers
Method in brief: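 Aerosol from a 5 mg ml−1 solution made by three jet nebulisers, piped through a ~24 in, 1.58-cm stainless tube into a 52-port flow-past nose-only chamber (exhaust ~14 l min−1). Concentration measured gravimetrically on membrane filters. Particle size sampled from the breathing zone with a Mercer-style cascade impactor at ~2.0 l min−1; MMAD calculated from the impactor data.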

[4] = test system: Calu-6 cells; experiment: Orthotopic lung cancer model, tumour burden; type: in vivo, Rowett nude rats; settings: for reduction in tumour burden: vs vehicle
Method in brief: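 Calu-6 cells instilled orotracheally into male nude rats. From 3 weeks, groups of 20 received saline, 2 mg kg−1 i.p., or 0.6 mg kg−1 aerosol on 4 consecutive days over 4 weeks. At 7 weeks, lungs weighed; burden = tumour-bearing minus normal lung weight (rats without tumour cells). Lungs inflated with 10% neutral-buffered formalin at 25 cm for 6 h; 5-μm paraffin sections, H&E. t-test/ANOVA.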

[5] = test system: Calu-6 tumours; experiment: Gene methylation profiling of tumours; type: in vivo, Rowett nude rats
Method in brief: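 Bisulphite-treated DNA from Calu-6 lung tumours (three per rat, four rats per group: vehicle, i.p. or aerosol) run on HM450K arrays. Normal bronchial epithelial lines from three never smokers used as reference. Probes from 200 bp 5′ of TSS through 5′-UTR; X, Y and imprinted genes excluded. Background corrected by normal-exponential method; β-values 0–1. Genes with normal β ⩾0.2 excluded. Vehicle β ⩾0.45 counted as methylated; ⩾20% β drop counted as demethylation.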

[6] = type: in vivo, Rowett nude rats; settings: for half-life / AUC: male, Rowett nude (Cr:NIH-ru), rat
Method in brief: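 Male Rowett nude rats dosed once with drug in saline: 2 mg kg−1 i.p., or aerosol over 90 min nose-only (0.6 mg kg−1 deposited). Deposited dose = aerosol concentration × minute volume × time × deposition fraction (~10%) ÷ body weight. Three rats per group killed at each of 11 times over 96 h. Plasma and lung extracted by solid-phase extraction; LC/MS/MS on C18 column (25 °C), positive ESI. Non-compartmental analysis of per-time-point means.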

[7] = test system: lung cancer; settings: nebuliser, ref Lemarie et al, 2011, cited from earlier work
[8] = aerosol, 0.6 mg kg^−1 inhaled deposited dose, 90 min nose-only, single dose
[9] = plasma, inhaled or intranasal, 0.6 mg/kg
[10] = systemic, intraperitoneal injection 2 mg kg^−1, single dose

average MMAD (mean mass aerodynamic diameter) [3]: 0.71 μm | weight gain of rats ([4]; irrespective of treatment route): 15–20% | AUC Lung [6, 8]: 8460 ng·h/mL | Concentrationmax Lung [6, 8]: 7883 ng/mL | Concentrationmax Plasma [6, 8]: 893 ng/mL | half-life ([6]; lung, inhaled or intranasal, 0.6 mg/kg): 110 min | half-life ([6]; lung, ip, 2 mg/kg): 8.4 min | AUC [6, 9]: 1890 ng·h/mL | half-life [6, 9]: 74.4 min | AUC ([6]; plasma, ip, 2 mg/kg): 19100 ng·h/mL | half-life ([6]; plasma, ip, 2 mg/kg): 25.2 min | AUC Lung [6, 10]: 1082 ng·h/mL | Concentrationmax Lung [6, 10]: 2147 ng/mL | Concentrationmax Plasma [6, 10]: 15 492 ng ml^−1
Structure (SMILES): Nc1ncn([C@@H]2O[C@H](CO)[C@@H](O)[C@H]2O)c(=O)n1 [5-Aza, 5-azacytidine]
effect on the expression of Bik ([1]; aerosol delivery compared with systemic delivery, P<0.001): more profound effect | expression of p21 (WAF1) ([1]; following systemic or aerosol delivery): increased to a similar extent | pleomorphic cell population in residual tumour [2]: < 5 % of the residual tumour | Lung weight, mean±s.d. ([4]; aerosol 0.6 mg kg^−1, 4 consecutive days over 4 consecutive weeks, N=17): 3.72 ± 0.82 g | reduction in tumour burden ([4]; aerosol delivery over 4 weeks): 29% | removal of the pleomorphic cell population of tumours ([4]; inhaled delivery, histology (not shown)): equally effective as systemic delivery | Lung weight, mean±s.d. ([4]; systemic 2 mg kg^−1, 4 consecutive days over 4 consecutive weeks, N=18): 3.58 ± 0.95 g | reduction in tumour burden ([4]; systemic delivery over 4 weeks): 34% | average number of genes showing ⩾20% demethylation ([5]; aerosol delivery): 521 genes | genes classified as methylated in the Calu-6 tumours that responded ([5]; aerosol delivery, on average): approximately 50% | genes commonly demethylated in 75% of tumours ([5]; aerosol exposure): 501 genes | genes in common across all tumours demethylated ⩾20% ([5]; aerosol-treated rats): 300 genes | average number of genes showing ⩾20% demethylation ([5]; systemic delivery): 352 genes | genes commonly demethylated in 75% of tumours ([5]; systemic exposure): 275 genes | genes in common across all tumours demethylated ⩾20% ([5]; systemic treatment): 20 genes

Structure (SMILES): Nc1ccn([C@@H]2O[C@H](CO)[C@@H](O)C2(F)F)c(=O)n1 [Gemcitabine]
total dose delivered to the lungs, on average ([7]; 1 day per week for 9 consecutive weeks): 42±16% | toxicity [7]: no haematologic toxicity, nephrotoxicity, or neurotoxicity were observed
